Experimental data from ChEMBL document CHEMBL1135836, “Cyclodextrin-derived host molecules as reversal agents for the neuromuscular blocker rocuronium bromide: synthesis and structure-activity relationships” (J Med Chem, 2002).

What was measured:
Type in all cases: functional
Cavia porcellus [1] = assay: In vivo reversal activity versus ~90% block by rocuronium in guinea pig, expressed as % of maximum reversal at 3.2 umol/kg conc.
Outline: (§1)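 Male Dunkin-Hartley guinea pigs (600-900 g) anaesthetized ip with pentobarbitone 10 mg/kg plus urethane 1000 mg/kg, tracheotomized and artificially ventilated. Continuous iv rocuronium bromide infusion (~10 nmol kg-1 min-1) raised until steady-state twitch block of 85-90%. Increasing single iv doses of reversal agent given by a separate catheter. Max reversal is peak twitch recovery versus preblock height at highest dose tested; means ± SEM, n ≥ 2 or single experiment.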

Cavia porcellus [2] = assay: In vivo reversal activity versus ~90% block by rocuronium in guinea pig
Outline: (§2)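 Male Dunkin-Hartley guinea pigs (600-900 g), anaesthetized ip with pentobarbitone 10 mg/kg plus urethane 1000 mg/kg, tracheotomized and ventilated. Continuous iv rocuronium infusion (~10 nmol kg-1 min-1) was raised to a steady 85-90% block. Increasing iv doses of agent were given cumulatively. ED50 = 50% recovery versus preblock twitch, by regression. Mean ± SEM of at least two experiments, or one.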

Mus musculus [3] = species: Mus musculus; assay: In vitro reversal activity versus ~90% block by rocuronium in isolated mouse hemidiaphragm, expressed as % of maximum reversal at 14.4 uM conc.
Mus musculus [4] = species: Mus musculus; assay: In vitro reversal activity versus ~90% block by rocuronium in isolated mouse hemidiaphragm, expressed as effective conc.
Mus musculus [5] = species: Mus musculus; assay: In vitro reversal activity versus ~90% block by rocuronium in isolated mouse hemidiaphragm, expressed as % of maximum reversal at 12.6 uM conc.
Cavia porcellus [6] = assay: In vivo reversal activity versus ~90% block by rocuronium in guinea pig, expressed as % of maximum reversal at 2.5 umol/kg conc.; outline: as §1
Cavia porcellus [7] = assay: In vivo reversal activity versus ~90% block by rocuronium in guinea pig, expressed as % of maximum reversal at 0.6 umol/kg conc.; outline: as §2
Mus musculus [8] = species: Mus musculus; assay: In vitro reversal activity versus ~90% block by rocuronium in isolated mouse hemidiaphragm, expressed as % of maximum reversal at 5.4 uM conc.
Mus musculus [9] = species: Mus musculus; assay: In vitro reversal activity versus ~90% block by rocuronium in isolated mouse hemidiaphragm, expressed as % of maximum reversal at 18 uM conc.
Cavia porcellus [10] = assay: In vivo reversal activity versus ~90% block by rocuronium in guinea pig, expressed as % of maximum reversal at 21 umol/kg conc.; outline: as §1
Cavia porcellus [11] = assay: In vivo reversal activity versus ~90% block by rocuronium in guinea pig, expressed as % of maximum reversal at 30.7 umol/kg conc.; outline: as §1
Cavia porcellus [12] = assay: In vivo reversal activity versus ~90% block by rocuronium in guinea pig, expressed as % of maximum reversal at 3.9 umol/kg conc.; outline: as §1
Cavia porcellus [13] = assay: In vivo reversal activity versus ~90% block by rocuronium in guinea pig, expressed as % of maximum reversal at 1.3 umol/kg conc.; outline: as §2
Mus musculus [14] = species: Mus musculus; assay: In vitro reversal activity versus ~90% block by rocuronium in isolated mouse hemidiaphragm, expressed as % of maximum reversal at 7.2 uM conc.
Cavia porcellus [15] = assay: In vivo reversal activity versus ~90% block by rocuronium in guinea pig, expressed as % of maximum reversal at 25.6 umol/kg conc.; outline: as §1
Mus musculus [16] = species: Mus musculus; assay: In vitro reversal activity versus ~90% block by rocuronium in isolated mouse hemidiaphragm, expressed as % of maximum reversal at 2.2 uM conc.
Cavia porcellus [17] = assay: In vivo reversal activity versus ~90% block by rocuronium in guinea pig, expressed as % of maximum reversal at 1.4 umol/kg conc.; outline: as §2
Cavia porcellus [18] = assay: In vivo reversal activity versus ~90% block by rocuronium in guinea pig, expressed as % of maximum reversal at 316 umol/kg conc.; outline: as §1
Mus musculus [19] = species: Mus musculus; assay: In vitro reversal activity versus ~90% block by rocuronium in isolated mouse hemidiaphragm, expressed as % of maximum reversal at 360 uM conc.

| Compound | EC50 (Mus musculus [4]) [µM] | ED50 (Cavia porcellus [2]) [µmol/kg] | Max reversal (Mus musculus [9]) [%] | other results |
| --- | --- | --- | --- | --- |
| O=C([O-])CCCSCC1O[C@@H]2O[C@@H]3C(CSCCCC(=O)[O-])O[C@H](O[C@@H]4C(CSCCCC(=O)[O-])O[C@H](O[C@@H]5C(CSCCCC(=O)[O-])O[C@@H](O[C@@H]6C(CSCCCC(=O)[O-])O[C@H](O[C@@H]7C(CSCCCC(=O)[O-])O[C@H](O[C@@H]8C(CSCCCC(=O)[O-])O[C@H](O[C@H]1C(O)C2O)C(O)C8O)C(O)C7O)C(O)C6O)C(O)C5O)C(O)C4O)C(O)C3O.[Na+].[Na+].[Na+].[Na+].[Na+].[Na+].[Na+] (stereo not given in full) | 5 | 0.49 |  | Max reversal (Cavia porcellus [1]): 99.6%; Max reversal (Mus musculus [3]): 95.3% |
| O=C([O-])CCCCCSCC1O[C@@H]2O[C@@H]3C(CSCCCCCC(=O)[O-])O[C@H](O[C@@H]4C(CSCCCCCC(=O)[O-])O[C@H](O[C@@H]5C(CSCCCCCC(=O)[O-])O[C@H](O[C@@H]6C(CSCCCCCC(=O)[O-])O[C@H](O[C@@H]7C(CSCCCCCC(=O)[O-])O[C@H](O[C@@H]8C(CSCCCCCC(=O)[O-])O[C@H](O[C@@H]9C(CSCCCCCC(=O)[O-])O[C@H](O[C@H]1C(O)C2O)C(O)C9O)C(O)C8O)C(O)C7O)C(O)C6O)C(O)C5O)C(O)C4O)C(O)C3O.[Na+].[Na+].[Na+].[Na+].[Na+].[Na+].[Na+].[Na+] (stereo not given in full) | 7 | 0.74 |  | Max reversal (Mus musculus [5]): 81.7%; Max reversal (Cavia porcellus [6]): 78.4% |
| O=C([O-])CSCC1O[C@@H]2O[C@@H]3C(CSCC(=O)[O-])O[C@H](O[C@@H]4C(CSCC(=O)[O-])O[C@H](O[C@@H]5C(CSCC(=O)[O-])O[C@H](O[C@@H]6C(CSCC(=O)[O-])O[C@H](O[C@@H]7C(CSCC(=O)[O-])O[C@H](O[C@H]1C(O)C2O)C(O)C7O)C(O)C6O)C(O)C5O)C(O)C4O)C(O)C3O.[Na+].[Na+].[Na+].[Na+].[Na+].[Na+] (stereo not given in full) | > 18 | > 21 | 22.8 | Max reversal (Cavia porcellus [10]): 3.6% |
| O=C([O-])Cc1ccc(SCC2O[C@@H]3O[C@@H]4C(CO)O[C@H](O[C@@H]5C(CO)O[C@H](O[C@@H]6C(CO)O[C@H](O[C@@H]7C(CO)O[C@H](O[C@@H]8C(CO)O[C@H](O[C@@H]9C(CO)O[C@H](O[C@@H]%10C(CO)O[C@H](O[C@H]2C(O)C3O)C(O)C%10O)C(O)C9O)C(O)C8O)C(O)C7O)C(O)C6O)C(O)C5O)C(O)C4O)cc1.[Na+] (stereo not given in full) | 34.7 | 4.55 | 45 | Max reversal (Cavia porcellus [11]): 97.1% |
| OCCCCSCC1O[C@@H]2O[C@@H]3C(CSCCCCO)O[C@H](O[C@@H]4C(CSCCCCO)O[C@H](O[C@@H]5C(CSCCCCO)O[C@H](O[C@@H]6C(CSCCCCO)O[C@H](O[C@@H]7C(CSCCCCO)O[C@H](O[C@@H]8C(CSCCCCO)O[C@H](O[C@@H]9C(CSCCCCO)O[C@H](O[C@H]1C(O)C2O)C(O)C9O)C(O)C8O)C(O)C7O)C(O)C6O)C(O)C5O)C(O)C4O)C(O)C3O (stereo not given in full) | 6.5 | 3.94 | 78.9 | Max reversal (Cavia porcellus [12]): 52.8% |
| OC[C@H]1O[C@@H]2O[C@H]3[C@H](O)[C@@H](O)[C@@H](O[C@H]4[C@H](O)[C@@H](O)[C@@H](O[C@H]5[C@H](O)[C@@H](O)[C@@H](O[C@H]6[C@H](O)[C@@H](O)[C@@H](O[C@H]7[C@H](O)[C@@H](O)[C@@H](O[C@H]8[C@H](O)[C@@H](O)[C@@H](O[C@H]1[C@H](O)[C@H]2O)O[C@@H]8CO)O[C@@H]7CO)O[C@@H]6CO)O[C@@H]5CO)O[C@@H]4CO)O[C@@H]3CO [BETADEX] | > 360 | 20 |  | Max reversal (Cavia porcellus [18]): 92.9%; Max reversal (Mus musculus [19]): 29% |

Second part, led by results:

| EC50 (Mus musculus [4]) [µM] | Compound | ED50 (Cavia porcellus [2]) [µmol/kg] | Max reversal (Mus musculus [9]) [%] | other results |
| --- | --- | --- | --- | --- |
| 1.08 | O=C([O-])CCC(=O)NCCSCC1O[C@@H]2O[C@@H]3C(CSCCNC(=O)CCC(=O)[O-])O[C@H](O[C@@H]4C(CSCCNC(=O)CCC(=O)[O-])O[C@H](O[C@@H]5C(CSCCNC(=O)CCC(=O)[O-])O[C@H](O[C@@H]6C(CSCCNC(=O)CCC(=O)[O-])O[C@H](O[C@@H]7C(CSCCNC(=O)CCC(=O)[O-])O[C@H](O[C@@H]8C(CSCCNC(=O)CCC(=O)[O-])O[C@H](O[C@@H]9C(CSCCNC(=O)CCC(=O)[O-])O[C@H](O[C@H]1C(O)C2O)C(O)C9O)C(O)C8O)C(O)C7O)C(O)C6O)C(O)C5O)C(O)C4O)C(O)C3O.[Na+].[Na+].[Na+].[Na+].[Na+].[Na+].[Na+].[Na+] (stereo not given in full) | 0.07 |  | Max reversal (Cavia porcellus [7]): 107.1%; Max reversal (Mus musculus [8]): 99.4% |
| 3.3 | O=C([O-])c1cccc(SCC2O[C@@H]3O[C@@H]4C(CSc5cccc(C(=O)[O-])c5)O[C@H](O[C@@H]5C(CSc6cccc(C(=O)[O-])c6)O[C@H](O[C@@H]6C(CSc7cccc(C(=O)[O-])c7)O[C@H](O[C@@H]7C(CSc8cccc(C(=O)[O-])c8)O[C@H](O[C@@H]8C(CSc9cccc(C(=O)[O-])c9)O[C@H](O[C@@H]9C(CSc%10cccc(C(=O)[O-])c%10)O[C@H](O[C@@H]%10C(CSc%11cccc(C(=O)[O-])c%11)O[C@H](O[C@H]2C(O)C3O)C(O)C%10O)C(O)C9O)C(O)C8O)C(O)C7O)C(O)C6O)C(O)C5O)C(O)C4O)c1.[Na+].[Na+].[Na+].[Na+].[Na+].[Na+].[Na+].[Na+] (stereo not given in full) | 0.28 |  | Max reversal (Cavia porcellus [13]): 102%; Max reversal (Mus musculus [14]): 95.7% |
| 4.9 | Oc1ccc(SCC2O[C@@H]3O[C@@H]4C(CSc5ccc(O)cc5)O[C@H](O[C@@H]5C(CSc6ccc(O)cc6)O[C@H](O[C@@H]6C(CSc7ccc(O)cc7)O[C@H](O[C@@H]7C(CSc8ccc(O)cc8)O[C@H](O[C@@H]8C(CSc9ccc(O)cc9)O[C@H](O[C@@H]9C(CSc%10ccc(O)cc%10)O[C@H](O[C@@H]%10C(CSc%11ccc(O)cc%11)O[C@H](O[C@H]2C(O)C3O)C(O)C%10O)C(O)C9O)C(O)C8O)C(O)C7O)C(O)C6O)C(O)C5O)C(O)C4O)cc1 (stereo not given in full) | 4.1 |  | Max reversal (Mus musculus [3]): 93.2%; Max reversal (Cavia porcellus [15]): 79.3% |
| 1 | O=C([O-])c1ccc(SCC2O[C@@H]3O[C@@H]4C(CSc5ccc(C(=O)[O-])cc5)O[C@H](O[C@@H]5C(CSc6ccc(C(=O)[O-])cc6)O[C@H](O[C@@H]6C(CSc7ccc(C(=O)[O-])cc7)O[C@H](O[C@@H]7C(CSc8ccc(C(=O)[O-])cc8)O[C@H](O[C@@H]8C(CSc9ccc(C(=O)[O-])cc9)O[C@H](O[C@@H]9C(CSc%10ccc(C(=O)[O-])cc%10)O[C@H](O[C@@H]%10C(CSc%11ccc(C(=O)[O-])cc%11)O[C@H](O[C@H]2C(O)C3O)C(O)C%10O)C(O)C9O)C(O)C8O)C(O)C7O)C(O)C6O)C(O)C5O)C(O)C4O)cc1.[Na+].[Na+].[Na+].[Na+].[Na+].[Na+].[Na+].[Na+] (stereo not given in full) | 0.12 |  | Max reversal (Mus musculus [16]): 97%; Max reversal (Cavia porcellus [17]): 97.6% |
